{"data": "Published values collected from several papers", "target": "Serine/threonine-protein kinase Chk1 (CHEK1, Homo sapiens, UniProt O14757)", "One construct used (O14757 1-476)": "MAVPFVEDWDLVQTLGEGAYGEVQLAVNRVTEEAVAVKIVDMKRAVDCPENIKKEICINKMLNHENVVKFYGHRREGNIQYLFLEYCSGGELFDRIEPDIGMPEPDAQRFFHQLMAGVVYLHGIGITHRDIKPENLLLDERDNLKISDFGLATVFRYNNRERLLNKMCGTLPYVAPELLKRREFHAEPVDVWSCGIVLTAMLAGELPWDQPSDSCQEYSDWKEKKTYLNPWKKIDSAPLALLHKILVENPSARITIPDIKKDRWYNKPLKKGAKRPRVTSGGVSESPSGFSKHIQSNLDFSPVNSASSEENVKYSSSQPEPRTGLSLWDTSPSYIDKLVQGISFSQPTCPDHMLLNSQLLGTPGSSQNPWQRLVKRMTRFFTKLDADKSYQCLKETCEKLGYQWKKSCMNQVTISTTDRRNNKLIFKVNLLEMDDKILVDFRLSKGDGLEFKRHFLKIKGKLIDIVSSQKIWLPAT", "note": "Lines come from different studies, so protocols differ."}
{"SMILES": "Nc1ncc(-c2nc(N3CCOCC3)nc(N3CCOCC3)n2)c(C(F)F)n1", "test": "binding, competition with immobilised ligand", "conditions": "10 µM", "quantity": "remaining binding", "result": "67%"}
{"SMILES": "COc1ncccc1-c1cnn2ccc(N3CCN(C(=O)OC(C)C)CC3)nc12", "test": "binding, competition with immobilised ligand", "conditions": "1 µM", "quantity": "remaining binding", "result": "100%"}
{"SMILES": "Cn1cc(-c2cccc(N3CCc4c(sc5c4CC(C)(C)C5)C3=O)c2CO)cc(Nc2ccncn2)c1=O", "test": "enzyme activity, inhibitor", "conditions": "1 µM", "quantity": "inhibition", "result": "1%"}
{"SMILES": "COc1cc(Nc2ncc(F)c(Nc3ccc4c(n3)NC(=O)C(C)(C)O4)n2)cc(OC)c1OC", "test": "binding, competition with immobilised ligand", "conditions": "10 µM", "quantity": "inhibition", "result": "62%"}
{"SMILES": "CC(C)(C)c1cc(C=C(C#N)C#N)cc(Br)c1O", "test": "enzyme activity, inhibitor", "conditions": "0.5 µM", "quantity": "remaining activity", "result": "100%"}
{"SMILES": "Cn1cc(-c2cc(F)cc(N3CCn4c(cc5c4CCCC5)C3=O)c2CO)cc(Nc2ccc(N3CCN(C4COC4)CC3)cn2)c1=O", "test": "enzyme activity, inhibitor", "conditions": "0.1 µM", "quantity": "inhibition", "result": "2%"}
{"SMILES": "C#Cc1n[nH]c2c(-c3cn([C@@H](C)c4ccccn4)c(=O)[nH]c3=O)cc(F)cc12", "test": "enzyme activity, inhibitor", "conditions": "0.1 µM", "quantity": "inhibition", "result": "-3.2%"}
{"SMILES": "O=c1[nH]c2ccccc2n1C1CCN(Cc2ccc(-c3[nH]c4cc5ncnc5cc4nc3-c3ccccc3)cc2)CC1", "test": "cell-free assay", "conditions": "0.5 µM", "quantity": "remaining signal", "result": "107%"}
{"SMILES": "Cc1nn(C)cc1-c1nc2c(N3CCN(Cc4ccc(Cl)cc4)CC3)c(Cl)cnc2[nH]1", "test": "binding, competition with immobilised ligand", "conditions": "1 µM", "quantity": "remaining binding", "result": "100%"}
{"SMILES": "Cn1cncc1[C@@](O)(COc1ccc(C#N)cc1-c1ccc(OC(F)(F)F)cc1)c1ccc(C#N)cc1", "test": "cell-free assay, competition with immobilised ligand", "conditions": "1 µM", "quantity": "remaining binding", "result": "100%"}
{"SMILES": "C#Cc1n[nH]c2c(-c3cn([C@@H](C)c4ccccc4)c(=O)[nH]c3=O)cc(F)cc12", "test": "enzyme activity, inhibitor", "conditions": "0.1 µM", "quantity": "inhibition", "result": "-1.2%"}
